ChEMBL document CHEMBL3272032, “Antifolate studies. Activities of 40 potential antimalarial compounds against sensitive and chlorguanide triazine resistant strains of folate-requiring bacteria and Escherichia coli” (J Med Chem, 1977)
The source made the active and inactive calls. No cut-off for these calls is given here.

Assays:
Enterococcus faecium [1] = experiment: Antibacterial activity against chlorguanide triazine-resistant Streptococcus faecium ATCC 8043 assessed as reduction in growth in presence of 0.002 ug/ml folic acid; assay type: functional, organism-based
In short: (§1)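 Folate-requiring strains grown in medium with folic acid, 0.002 µg/ml for S. faecium and 0.001 µg/ml for L. casei; P. cerevisiae given folinic acid, 0.001 µg/ml. Resistant substrains came from serial transfer in rising chlorguanide triazine, and the most resistant were used. Compounds tested up to 1000 µg/ml, or 100 µg/ml when supply was limited. Growth read as Klett turbidity; IC50 is the µM concentration giving 50% growth inhibition.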

Lacticaseibacillus casei [2] = experiment: Antibacterial activity against sensitive Lactobacillus casei ATCC 7469 assessed as reduction in growth in presence of 0.001 ug/ml folic acid; assay type: functional, organism-based
In short: (§2)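 Folate-requiring strains in the medium of the earlier assay method. Folic acid was 0.002 μg/ml for S. faecium and 0.001 μg/ml for L. casei. Turbidity read on a Klett-Summerson colorimeter. IC50 is the micromolar concentration reducing growth to 50% of control. Top concentration was 1000 μg/ml, or 100 μg/ml if supply was limited.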

Lacticaseibacillus casei [3] = experiment: Antibacterial activity against chlorguanide triazine-resistant Lactobacillus casei ATCC 7469 assessed as reduction in growth in presence of 0.001 ug/ml folic acid; assay type: functional, organism-based; in short: as §1
Pediococcus [4] = experiment: Antibacterial activity against sensitive Pediococcus cerevisiae ATCC 808 assessed as reduction in growth in presence of 0.001 ug/ml folinic acid; assay type: functional
In short: (§3)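 P. cerevisiae grown with folinic acid at 0.001 μg/ml in the earlier-described medium. Turbidity read on a Klett-Summerson colorimeter. IC50 is the micromolar concentration reducing growth to 50% of control. Top concentration was 1000 μg/ml, or 100 μg/ml when supply was limited.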

Pediococcus [5] = experiment: Antibacterial activity against chlorguanide triazine-resistant Pediococcus cerevisiae ATCC 808 assessed as reduction in growth in presence of 0.001 ug/ml folinic acid; assay type: functional; in short: as §1
Escherichia coli [6] = experiment: Antibacterial activity against sensitive Escherichia coli ATCC 10536 assessed as reduction in growth in presence of p-aminobenzoic acid; assay type: functional, organism-based
In short: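 Reversal test. Drug inhibition was challenged with PABA in Sahyun et al. medium plus 0.6% acid-hydrolyzed casein. Growth read as turbidity on a Klett-Summerson colorimeter. Scored as reversal or nonreversal of the drug inhibition.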

Plasmodium berghei [7] = experiment: Antimalarial activity against Plasmodium berghei infected in sc dosed mouse assessed as active dose required to increase of 100% in mean survival time; assay type: functional; conditions: read-out: MED
In short: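 Mice received a standard blood-induced P. berghei inoculum and were then treated with one subcutaneous dose of compound suspended in peanut oil. The minimum active dose is the lowest dose that raised mean survival time by 100%.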

Plasmodium berghei [8] = experiment: Antimalarial activity against Plasmodium berghei infected in sc dosed mouse assessed as dose required to survivors for period of 60 days; assay type: functional
In short: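 Mice infected with a blood-induced P. berghei inoculum were given one subcutaneous dose in peanut oil. Survivors at 60 days counted as cured. The minimum curative dose is the lowest dose that cured any mouse.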

Enterococcus faecium [9] = experiment: Antibacterial activity against sensitive Streptococcus faecium ATCC 8043 assessed as reduction in growth; assay type: functional, organism-based; in short: as §1
Enterococcus faecium [10] = experiment: Antibacterial activity against chlorguanide triazine-resistant Streptococcus faecium ATCC 8043 assessed as reduction in growth; assay type: functional, organism-based; in short: as §1
Enterococcus faecium [11] = experiment: Fold increase in resistance, ratio of IC50 for chlorguanide triazine-resistant Streptococcus faecium ATCC 8043 to IC50 for sensitive Streptococcus faecium ATCC 8043; assay type: functional
In short: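 Resistant S. faecium substrain raised by serial transfer in increasing chlorguanide triazine. IC50 (µM, 50% growth inhibition by turbidity) was found for resistant and parent strains in folic acid (0.002 µg/ml) medium. Fold increase taken as IC50 resistant / IC50 sensitive.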

Lacticaseibacillus casei [12] = experiment: Antibacterial activity against sensitive Lactobacillus casei ATCC 7469 assessed as reduction; assay type: functional, organism-based; in short: as §1
Lacticaseibacillus casei [13] = experiment: Antibacterial activity against chlorguanide triazine-resistant Lactobacillus casei ATCC 7469 assessed as reduction in growth; assay type: functional, organism-based; in short: as §1
Lacticaseibacillus casei [14] = experiment: Fold increase in resistance, ratio of IC50 for chlorguanide triazine-resistant Lactobacillus casei ATCC 7469 to IC50 for sensitive Lactobacillus casei ATCC 7469; assay type: functional
In short: (§4)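 Resistant substrains were made by serial transfer in rising concentrations of cycloguanil, and the most resistant isolate of each organism was used. Both strains were assayed turbidimetrically under identical conditions. FIR = IC50 of the resistant strain divided by IC50 of the sensitive parent.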

[15] = Antibacterial activity against sensitive Pediococcus cerevisiae ATCC 808 assessed as reduction; assay type: functional; in short: as §3
[16] = Antibacterial activity against chlorguanide triazine-resistant Pediococcus cerevisiae ATCC 808 assessed as reduction in growth; assay type: functional; in short: as §1
Pediococcus [17] = experiment: Fold increase in resistance, ratio of IC50 for chlorguanide triazine-resistant Pediococcus cerevisiae ATCC 808 to IC50 for sensitive Pediococcus cerevisiae ATCC 808; assay type: functional; in short: as §4
Escherichia coli [18] = experiment: Antibacterial activity against sensitive Escherichia coli ATCC 10536 assessed as reduction in growth; assay type: functional, organism-based
In short: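 Growth inhibition in Sahyun et al. medium plus 0.6% acid-hydrolyzed casein. Growth read as turbidity on a Klett-Summerson photoelectric colorimeter. IC50 is the micromolar concentration giving 50% growth inhibition. Top concentration was 1000 μg/ml, or 100 μg/ml when compound was limited.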

Enterococcus faecium [19] = experiment: Antibacterial activity against sensitive Streptococcus faecium ATCC 8043 assessed as reduction in growth in presence of 0.002 ug/ml folic acid; assay type: functional, organism-based; in short: as §2

Compound | inhibition (Enterococcus faecium [1]) | inhibition (Lacticaseibacillus casei [2]) | inhibition (Lacticaseibacillus casei [3]) | inhibition (Pediococcus [4]) | inhibition (Pediococcus [5]) | inhibition (Escherichia coli [6]) | minimal effective dose (Plasmodium berghei [7]) | MCD (Plasmodium berghei [8]) | IC50 (Enterococcus faecium [9]) | IC50 (Enterococcus faecium [10]) | Ratio IC50 (Enterococcus faecium [11]) | IC50 (Lacticaseibacillus casei [12]) | IC50 (Lacticaseibacillus casei [13]) | Ratio IC50 (Lacticaseibacillus casei [14]) | IC50 [15] | IC50 [16] | Ratio IC50 (Pediococcus [17]) | IC50 (Escherichia coli [18]) | inhibition (Enterococcus faecium [19])
CC1(C)N=C(N)N=C(N)N1OCCCOc1cc(Cl)c(Cl)cc1Cl | inactive | inactive | inactive | inactive | inactive | Active | 20 mg/kg | 160 mg/kg | 0.0001 µM | 0.019 µM | 190 | 0.021 µM | 0.4 µM | 19 | 0.003 µM | 0.8 µM | 267 | 1.7 µM | inactive
Nc1ncc(Cc2ccc3c(c2)OCO3)c(N)n1 | inactive | inactive | inactive | inactive | inactive | Active | 640 mg/kg | 640 mg/kg | 0.25 µM | 24.2 µM | 96.8 | 0.94 µM | 0.25 µM | 0.27 | 12.3 µM | 90.1 µM | 7.3 | 45 µM | inactive
Nc1nc(N)c2cc(NCc3ccc(Cl)c(Cl)c3)ccc2n1 | inactive | inactive | inactive | inactive | inactive | Active | 20 mg/kg | 80 mg/kg | 0.006 µM | 2 µM | 330 | 0.4 µM | 0.03 µM | 0.08 | 0.2 µM | 0.7 µM | 3.5 | 33 µM | inactive
CCCCN(CCCC)CC(O)c1cc(-c2ccc(Cl)c(Cl)c2)nc2c(Cl)cc(Cl)cc12 (centres undefined) | Active | Active | Active | Active | Active | Active | 5 mg/kg | 20 mg/kg | 327 µM | 572 µM | 2 | 170 µM | 250 µM | 2 | 290 µM | 354 µM | 1 | 182 µM | Active
Nc1nc(N)c2cc(SCc3ccc(Cl)cc3)ccc2n1 | inactive | inactive | inactive | inactive | inactive | Active | 320 mg/kg | 640 mg/kg | 0.04 µM | 1 µM | 25 | 0.2 µM | 0.04 µM | 0.2 | 0.05 µM | 1.4 µM | 28 | 2.9 µM | inactive
Nc1nc(N)c2cc(S(=O)(=O)c3ccc4ccccc4c3)ccc2n1 | inactive | inactive | inactive | inactive | inactive | Active | 0.63 mg/kg | 1.25 mg/kg | 0.002 µM | 0.08 µM | 40 | 0.04 µM | 0.009 µM | 0.23 | 0.002 µM | 0.05 µM | 25 | < 0.2 µM | inactive
CCN1CCCC(Nc2cc(C)nc(NC(=N)Nc3ccc(Cl)c(Cl)c3)n2)C1 (centres undefined) | Active | Active | Active | Active | Active | Active | 20 mg/kg | 40 mg/kg | 227 µM | 121 µM | 0.53 | 65.1 µM | 55.7 µM | 0.85 | 32 µM | 39 µM | 1 | 85 µM | Active
CC(C)c1nc2nc(N)nc(N)c2nc1C(C)C | inactive | inactive | inactive | inactive | inactive | Active | 640 mg/kg | 640 mg/kg | 0.005 µM | 0.3 µM | 60 | 3.2 µM | 0.5 µM | 0.16 | 0.07 µM | 0.5 µM | 7 | 8.1 µM | inactive
N=C(N)N/N=C(\c1ccc(F)cc1)c1ccc(C(F)(F)F)cc1 | Active | Active | Active | Active | Active | Active | 40 mg/kg | 160 mg/kg | 64 µM | 35 µM | 0.6 | 31 µM | 30 µM | 1 | 22 µM | 21 µM | 1 | 17 µM | Active
ClC(Cl)(Cl)c1ccc(C(Cl)(Cl)Cl)cc1 | Active | Active | Active | Active | Active | Active | 640 mg/kg | 640 mg/kg | 2000 µM | 1900 µM | 1 | 1000 µM | 990 µM | 1 | 959 µM | 2000 µM | 2 | 262 µM | Active
COc1cc(Cc2cnc(N)nc2N)cc(OC)c1OC [TRIMETHOPRIM] | inactive | inactive | inactive | inactive | inactive | Active | > 640 mg/kg | >640 mg/kg | 0.08 µM | 1.2 µM | 15 | 0.19 µM | 0.017 µM | 0.09 | 11.7 µM | 67.5 µM | 6 | 0.4 µM | inactive
